Bioassay records (PubChem)
OX1R antag-1: OX1R (HCRTR1) antagonists, primary screen, fluorescence, CHO/OX1R cells, Fluo-8 calcium, orexin A. Orexin/Hypocretin receptor type 1 (Homo sapiens), O43613. Fluo-8 calcium fluorescence. inhibition, % at 5 µM. 330,000 tested, 0.43% active;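 active = inhibition above its plate's threshold, mean inhibition of all tested compounds on the plate plus 3 SD, cut at about 37% in these data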;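 also: 0% = orexin A challenge wells and 100% = SB-334867-A antagonist wells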
Target sequence (O43613 whole entry, looked up): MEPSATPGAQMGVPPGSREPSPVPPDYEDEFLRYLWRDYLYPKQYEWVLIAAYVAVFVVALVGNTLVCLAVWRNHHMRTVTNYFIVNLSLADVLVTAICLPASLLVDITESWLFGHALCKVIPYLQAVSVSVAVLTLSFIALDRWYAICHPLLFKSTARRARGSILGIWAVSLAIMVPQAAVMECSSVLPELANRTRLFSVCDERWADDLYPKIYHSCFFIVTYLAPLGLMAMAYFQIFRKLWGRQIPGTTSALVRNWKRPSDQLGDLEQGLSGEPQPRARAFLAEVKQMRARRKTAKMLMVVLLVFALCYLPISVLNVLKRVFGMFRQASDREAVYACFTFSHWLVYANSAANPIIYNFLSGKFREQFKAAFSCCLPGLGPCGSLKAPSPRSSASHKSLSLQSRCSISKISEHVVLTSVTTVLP
TAAR1 ag: human TAAR1 agonists, primary screen, Fluo-8 calcium fluorescence, CHO RD-HGA16 cells | activation, % at 3 µM | 360,000 tested, 0.99% active | Trace amine-associated receptor 1 (Homo sapiens), Q96RJ0 | vehicle wells 0%, saturating PEA agonist 100% | AID 624467, 2012;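 active = activation above the mean activation of all test compounds in the run plus 3 SD, cut at about 38% in these data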
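System: CHO-derived RD-HGA16 cells with stable Gα16 and human TAAR1 / Times: 17-24 h plating, Fluo-8 75 min 37 °C, 30 min RT / Technique: calcium-sensitive Fluo-8 signal, excitation 470-495, emission 515-575 nm / Measure: % activation relative to PEA EC100 response / Benchmarks: DMSO and PEA EC100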
CHO parental Ca: ATP-evoked calcium signal inhibitors, parental CHO, primary screen, counter-screen for OX1R antagonist project, cell-based, fluorescence, Fluo-8 calcium dye; parental CHO-K1, ATP-induced calcium, Fluo-8 fluorescence; inhibition, % at 5.6 µM; 330,000 tested, 0.63% active; AID 463079, 2010;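 active = inhibition above that plate's mean sample inhibition plus 3 SD, cut at about 26% in these data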;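 also: 0% = ATP-challenged DMSO wells and 100% = DMSO wells without ATP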
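Assay system: parental CHO cells; Read-out basis: percent inhibition of ATP-evoked calcium rise, normalized to controls; Benchmarks: ATP and no-ATP DMSO wells; Compound dosing: single nominal dose of 5.6 µM per compound; Signal: Fluo-8 calcium dye fluorescence; Also added: ATP as calcium-mobilizing challenge; Repeats: singlicate.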
OX1R antag-2: antagonists of human orexin 1 receptor (OX1R). OX1R-expressing cells, FRET antagonist read-out. Orexin/Hypocretin receptor type 1 (Homo sapiens), O43613. 330,000 tested, 1.8% active. inhibition, % at 6.6 µM; in the data active = inhibition mostly above about 38%, no sharp cut-off; inactive = mostly below about 40%;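 also: 0% = agonist challenge alone and 100% = reference antagonist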
TAAR1 antag: human TAAR1 antagonists, primary screen, Fluo-8 calcium fluorescence, CHO RD-HGA16 cells; Trace amine-associated receptor 1 (Homo sapiens), Q96RJ0; antagonist; inhibition, % at 3 µM; 360,000 tested, 1.5% active; AID 624466, 2012;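 active = inhibition above a per-plate cutoff, the mean inhibition of test compounds on that plate plus 3 SD, cut at about 49% in these data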;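 also: 0% = DMSO plus EC80 beta-PEA response and 100% = DMSO alone without agonist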
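Material: RD-HGA16 CHO cells with stable hTAAR1 and Gα16; Dosing: single nominal final test compound concentration of 3 µM; Schedule: seeding 17-24 h prior, 75-min 37 °C, 30-min RT dye loading; Detection: kinetic Fluo-8 calcium fluorescence measurement; Measure: % inhibition from peak post-agonist over basal fluorescence ratio; Benchmarks: vehicle and agonist controls.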
* marks the source's active call; other numbers are inactive results; · = no result shown. Hits are enriched below; roughly 3.9% of the tested compounds scored in any of these assays.

SMILES	OX1R antag-1	TAAR1 ag	CHO parental Ca	OX1R antag-2	TAAR1 antag
Cc1cc(C)cc(C(=O)OCC(=O)Nc2ncccn2)c1	-15	1	-8	0	-1
COc1cccc(-c2nn(C)c3sc(C(=O)NCc4ccc(C)o4)cc23)c1	-25	7	-22	72*	11
CC(C)CC(NC(=O)c1ccc(Cl)cc1)C(=O)OCC(=O)c1ccc2c(c1)NC(=O)CO2 (centres undefined)	65*	1	63*	42	-1
COc1cc2[nH]c(Cl)c([N+](=O)[O-])c2cc1OC	0	10	4	73*	-10
FC(F)(F)c1ccc(-c2cccc3c2C2CC3CCN2C(=S)NCCc2ccccc2)cc1 (centres undefined)	·	1	·	·	0
CC(C)(C)CNc1cc(N2CCCC2)ccc1[N+](=O)[O-]	-14	·	-14	9	·
CC(C)C(=O)N1CCN(c2ccccc2NC(=O)c2ccc([N+](=O)[O-])o2)CC1	-24	4	-22	61*	13
Cc1ccc2oc3c(SCc4nc5ccccc5[nH]4)nc(C)nc3c2c1	-9	3	-24	58*	46
CC(=O)Oc1ccccc1/C=C/c1ccc2ccccc2[n+]1C	-5	4	-15	66*	-7
Cn1nc(C(F)(F)F)c(-c2ccc(Br)cc2)c1NC(=O)Nc1ccc(F)cc1F	46*	9	33	24	28
Cc1cc(=O)[nH]c(SCC(=O)C23CC4CC(CC(C4)C2)C3)c1C#N	-20	16	-9	40*	-9
Cc1ccc2cccc(NC(=S)NC(=O)c3c(Br)cnn3C)c2n1	-37	2	-27	16	-7
O=C(NCC(c1ccco1)N1CCc2ccccc2C1)c1cccc(Br)c1 (centres undefined)	-31	38*	-26	33	-1
Cc1cc(C(=O)N/N=C/c2ccc(O)c([N+](=O)[O-])c2)n[nH]1	-9	1	1	60*	-10
Cc1cc(C(=O)N/N=C/c2c(C)[nH]c3ccccc23)n[nH]1	-4	11	-8	11	-36
Cc1ccsc1C1C=C(c2cccc(Br)c2)Nc2ncnn21 (centres undefined)	45*	·	-15	51	·
c1ccc(-c2ncnc3ccccc23)cc1	·	0	·	·	5
OC[C@@H]1CN(Cc2ccc3c(c2)OCO3)C[C@H](n2cnc3c(N4CCCC4)ncnc32)O1	·	2	·	·	-16
CC(C)(C)c1ccc(-c2cc(NC(=O)Cc3c[nH]c4ccccc34)ccc2Nc2cccnc2)cc1	·	1	·	·	-32
COc1cccc(CNC(=O)Cc2csc(NC(=O)Nc3ccccc3OC)n2)c1	-20	11	-14	42*	50*
O=C(/C=C/c1ccc([N+](=O)[O-])cc1)OCC(=O)N1CCOCC1	4	1	0	70*	2
CC(C)(C)c1csc(NC(=O)C2COc3ccccc3O2)n1 (centres undefined)	-21	-1	-10	14	22
CC(C)N1CCN(Cc2cccn2-c2nccs2)CC1CCO (centres undefined)	-10	5	-23	11	11
CSCCC(NC(=O)c1ccco1)C(=O)NCC1CCCO1 (centres undefined)	4	10	-4	0	11
CN1C(=O)/C(=C/c2ccccc2OCc2ccc(C(=O)O)cc2)NC1=S	-12	1	-12	65	-3
SMILES	OX1R antag-1	TAAR1 ag	CHO parental Ca	OX1R antag-2	TAAR1 antag
CN(C)c1ccc(CN(C(=O)C2COc3ccccc3O2)C2CCS(=O)(=O)C2)cc1 (centres undefined)	-30	13	-14	0	2
CCOC(=O)Cc1nnc(NC(=O)COc2ccc(C)cc2)s1	-12	38*	-2	19	-4
CCC1Nc2ccccc2-c2nnc(SC)nc2O1 (centres undefined)	-4	1	-13	55	8
O=C(NC1CCCC1)[C@@H]1CCCN1C(=O)[C@@H](NC(=O)N1CCOCC1)C1CCCCC1	·	2	·	·	7
O=C(OCC(=O)N1CCC(c2ccccc2)=N1)c1ccc([N+](=O)[O-])s1	-27	2	-17	61*	8
COC(=O)c1cc(=O)nc(NNC(C)=O)s1	·	0	·	·	-17
CC1(C)C(C=C(Cl)Cl)C1C(=O)Nc1ccc([N+](=O)[O-])cc1 (centres undefined)	25	16	50*	29	43
COc1ccc(COc2cc(-c3cccc(OC)c3)nc3ccc(NC(=O)c4ccc(OC)cc4)cc23)cc1	-7	10	-7	21	61*
O=C(/C=C/c1ccc([N+](=O)[O-])s1)N1CCCCC1	-31	1	-25	74*	-1
COC(=O)[C@]12CCCCC=C1N(Cc1cccc3ccccc13)C(=O)[C@H](CC(=O)NCc1ccccc1)C2	·	2	·	·	42
Cc1ccc(S(=O)(=O)N2CCOCC2)cc1NC(=O)CNCc1ccc(Cl)cc1Cl	20	21	-9	7	59*
CC(C)CC(N)c1csc(Nc2ccc(C(=O)c3ccccc3)cc2)n1 (centres undefined)	·	41*	·	·	29
O=C(Nc1ccccc1C(=O)N1CCOCC1)c1ccc([N+](=O)[O-])cc1	-14	3	-9	47*	6
CC1(C)Cc2cccc(OCC(=O)OCc3nnc(-c4ccc([N+](=O)[O-])cc4)o3)c2O1	-7	-1	-2	50*	3
O=C(NC1CCCCC1)C1c2ccccc2OCC(=O)N1CCc1c[nH]c2ccccc12 (centres undefined)	·	5	·	·	-6
CCC(=O)NC(=S)Nc1ccc(NC(=O)COc2ccc(Cl)c(C)c2)cc1	-24	2	-3	19	3
CCc1nc(Nc2ccccc2F)c2oc3ccccc3c2n1	-31	12	-30	44*	-9
CC1=C(C(=O)N(C)C)CC(CC(=O)NCCc2ccccn2)C(=O)N1Cc1ccc(F)cc1 (centres undefined)	·	41*	·	·	-10
CCC(NC(=O)c1cc(COc2ccc(C)nc2)on1)c1ccc(C)cc1 (centres undefined)	-15	49*	1	14	8
O=[N+]([O-])c1ccc(O)c(/C=N/Nc2nc3ccccc3[nH]2)c1	-17	1	-21	9	5
CN(C)c1ccc(/C=C/C(=O)c2ccccc2O)cc1	14	22	38*	19	30
COc1cc(CN2CCCCCC2)cc([N+](=O)[O-])c1O	0	0	-1	16	-5
COC(=O)C[C@H]1C=C[C@H](NC(=O)c2ccccn2)[C@@H](CO)O1	·	6	·	·	-23
CN(C)CCCNS(=O)(=O)c1ccc(-n2nnc3ccccc32)c([N+](=O)[O-])c1	-25	-3	-20	68*	2
